# Measured values published in ChEMBL document CHEMBL3997850 (ACS Med Chem Lett, 2017).
# Tests used:
# [1] = target: Voltage-gated inwardly rectifying potassium channel KCNH2 (Homo sapiens, UniProt Q12809); assay: Inhibition of human ERG by patch clamp method
# Cytochrome P450 2C9 = Cytochrome P450 2C9 (Homo sapiens, UniProt P11712); assay: Inhibition of recombinant human CYP2C9 assessed as decrease in hydroxylation of 7-methoxy-4-(trifluoromethyl)-coumarin by fluorimetric method; format: ADME; conditions: recombinant enzyme
# Cytochrome P450 2C9, sequence (P11712 whole entry): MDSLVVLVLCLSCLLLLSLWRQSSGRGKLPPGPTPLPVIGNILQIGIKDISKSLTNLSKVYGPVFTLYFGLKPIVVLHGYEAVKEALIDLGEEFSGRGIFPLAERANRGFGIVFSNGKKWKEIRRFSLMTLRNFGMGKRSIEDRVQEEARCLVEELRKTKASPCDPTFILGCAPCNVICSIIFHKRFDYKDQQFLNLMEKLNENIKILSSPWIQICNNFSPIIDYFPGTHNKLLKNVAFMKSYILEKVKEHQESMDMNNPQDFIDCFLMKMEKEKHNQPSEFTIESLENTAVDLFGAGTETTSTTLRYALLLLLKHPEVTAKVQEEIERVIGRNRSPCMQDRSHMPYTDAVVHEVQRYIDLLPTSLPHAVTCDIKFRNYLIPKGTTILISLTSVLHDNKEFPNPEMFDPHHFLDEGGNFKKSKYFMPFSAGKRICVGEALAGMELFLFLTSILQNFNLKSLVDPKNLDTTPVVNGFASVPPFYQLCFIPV
# Outline: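 Recombinant human isozymes with substrate at Km concentration: CYP2C9 with 7-methoxy-4-(trifluoromethyl)coumarin, CYP2D6 with 7-methoxy-4-methylcoumarin. Hydroxylation read fluorimetrically, inhibitor 0–25 µM.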
# Liver [2] = assay: Intrinsic clearance in rat hepatic S9 fraction at 5 uM in presence of UDPGA measured over 30 mins by LC/MS analysis; format: ADME; conditions: s9, 0.5 h
# Liver [3] = assay: Intrinsic clearance in rat hepatic S9 fraction at 5 uM in presence of UDPGA/NADPH measured over 30 mins by LC/MS analysis; format: ADME, tissue-based; conditions: s9, 0.5 h
# Outline: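 Rat hepatic S9 (2 mg/mL protein) with compound 5 µM, 50 mM Tris-HCl pH 7.5, 8 mM MgCl2, 2 mM NADPH, 2 mM UDPGA, 12.7 µM alamethicin, 37 °C. Reaction started with S9. Aliquots taken over 0–30 min, quenched with acetonitrile, analyzed by LC/MS.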
# Rattus norvegicus = assay: AUC in rat at 5 mg/kg, iv or 5 mg/kg, po by LC/MS/MS analysis; format: ADME, organism-based; conditions: in vivo
# Outline: (§1)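 Male rats, 5 mg/kg IV in 10% DMAC/saline or 5 mg/kg oral in 0.5% aqueous methylcellulose. Plasma (EDTA) sampled pre-dose to 24 h. Quantified by acetonitrile precipitation and LC/MS/MS (2–10000 nM range, 0.1 mL). Non-compartmental analysis of concentration–time data.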
# Cynomolgus monkey = assay: AUC in cynomolgus monkey at 4 mg/kg, iv or 10 mg/kg, po by LC/MS/MS analysis; format: ADME, organism-based, Macaca fascicularis; conditions: in vivo
# Outline: (§2)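 Male cynomolgus monkeys given 4 mg/kg IV (5% DMAC, 40% propylene glycol in saline) or 10 mg/kg orally (0.5% methylcellulose). EDTA plasma collected pre-dose through 24 h. Acetonitrile protein precipitation, then LC/MS/MS quantification, linear 2–10000 nM. PK parameters by standard non-compartmental methods.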
# [4] = Half life in rat at 5 mg/kg, po by LC/MS/MS analysis; format: ADME, organism-based; conditions: in vivo; outline: as §1
# [5] = Half life in cynomolgus monkey at 10 mg/kg, po by LC/MS/MS analysis; format: ADME, organism-based, Macaca fascicularis; conditions: in vivo; outline: as §2
# [6] = AUC in mouse CT26 cells allografted immunocompetent Balb/c mouse model at 30 mg/kg, po by LC/MS/MS analysis; format: ADME, organism-based; conditions: in vivo
# Cytochrome P450 3A4 = Cytochrome P450 3A4 (Homo sapiens, UniProt P08684); assay: Inhibition of recombinant human CYP3A4 assessed as decrease in hydroxylation of 7-benzyloxy-4-trifluoromethyl-coumarin by fluorescence assay; format: ADME; conditions: recombinant enzyme
# Cytochrome P450 3A4, sequence (P08684 whole entry): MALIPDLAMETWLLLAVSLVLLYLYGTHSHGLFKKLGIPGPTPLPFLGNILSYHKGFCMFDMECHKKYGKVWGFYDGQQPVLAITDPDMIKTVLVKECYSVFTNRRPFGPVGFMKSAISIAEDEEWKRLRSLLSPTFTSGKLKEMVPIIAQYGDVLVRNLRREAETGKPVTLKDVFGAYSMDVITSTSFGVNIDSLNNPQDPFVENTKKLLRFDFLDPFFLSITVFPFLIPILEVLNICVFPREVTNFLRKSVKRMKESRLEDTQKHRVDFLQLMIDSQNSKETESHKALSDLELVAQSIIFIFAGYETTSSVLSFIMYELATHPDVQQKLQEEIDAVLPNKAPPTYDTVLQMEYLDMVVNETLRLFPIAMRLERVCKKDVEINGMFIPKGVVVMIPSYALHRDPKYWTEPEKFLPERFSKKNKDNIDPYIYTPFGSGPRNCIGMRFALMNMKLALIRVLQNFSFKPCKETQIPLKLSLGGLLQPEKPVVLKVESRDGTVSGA
# Outline: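 Recombinant human CYP1A2 or CYP3A4 with 7-benzyloxy-4-trifluoromethyl-coumarin at Km concentration; hydroxylation read by fluorescence. Inhibitor tested at 0–25 µM.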
# Cytochrome P450 2C8 = target: T1, Cytochrome P450 2C8 (Homo sapiens, UniProt P10632); assay: Inhibition of recombinant human CYP2C8 assessed as decrease in conversion of dibenzylfluoresein to fluorescein by fluorimetric method; format: ADME; conditions: recombinant enzyme
# T1 sequence (P10632 whole entry): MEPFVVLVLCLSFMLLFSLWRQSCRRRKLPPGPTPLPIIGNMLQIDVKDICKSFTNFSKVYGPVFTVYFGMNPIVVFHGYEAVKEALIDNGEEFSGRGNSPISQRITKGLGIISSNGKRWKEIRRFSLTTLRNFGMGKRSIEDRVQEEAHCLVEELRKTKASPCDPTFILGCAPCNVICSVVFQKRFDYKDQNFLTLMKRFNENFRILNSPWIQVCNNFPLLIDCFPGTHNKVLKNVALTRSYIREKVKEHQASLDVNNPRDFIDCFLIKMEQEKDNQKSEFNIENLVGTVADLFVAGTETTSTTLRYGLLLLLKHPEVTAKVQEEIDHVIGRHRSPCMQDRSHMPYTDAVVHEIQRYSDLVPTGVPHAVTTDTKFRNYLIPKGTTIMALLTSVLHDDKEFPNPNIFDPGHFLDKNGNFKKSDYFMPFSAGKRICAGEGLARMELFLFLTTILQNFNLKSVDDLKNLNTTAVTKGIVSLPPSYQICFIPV
# Outline: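 Recombinant human CYP2C8; dibenzylfluorescein at Km concentration converted to fluorescein, measured fluorimetrically. Inhibitor range 0–25 µM.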
# [7] = Clearance in rat at 5 mg/kg, iv or 5 mg/kg, po by LC/MS/MS analysis; format: ADME, organism-based; conditions: in vivo; outline: as §1
# [8] = Clearance in beagle dog at 5 mg/kg, iv or 10 mg/kg, po by LC/MS/MS analysis; format: ADME, organism-based, Canis lupus familiaris; conditions: in vivo
# Outline: (§3)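 Male beagle dogs dosed 5 mg/kg IV in 10% DMAC in saline or 10 mg/kg oral in 5% DMAC in 0.5% methylcellulose. EDTA blood taken from pre-dose to 24 h and spun to plasma. Plasma proteins precipitated with acetonitrile, then LC/MS/MS (linear 2–10000 nM, 0.1 mL plasma). Parameters derived by non-compartmental analysis.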
# [9] = Clearance in cynomolgus monkey at 4 mg/kg, iv or 10 mg/kg, po by LC/MS/MS analysis; format: ADME, organism-based, Macaca fascicularis; conditions: in vivo; outline: as §2
# [10] = Volume of distribution at steady state in beagle dog at 5 mg/kg, iv or 10 mg/kg, po by LC/MS/MS analysis; format: ADME, organism-based, Canis lupus familiaris; conditions: in vivo, read-out: Vdss; outline: as §3
# [11] = Volume of distribution at steady state in cynomolgus monkey at 4 mg/kg, iv or 10 mg/kg, po by LC/MS/MS analysis; format: ADME, organism-based, Macaca fascicularis; conditions: in vivo, read-out: Vdss; outline: as §2
# [12] = Half life in cynomolgus monkey at 4 mg/kg, iv by LC/MS/MS analysis; format: ADME, organism-based, Macaca fascicularis; conditions: in vivo; outline: as §2
# [13] = Oral bioavailability in rat at 5 mg/kg by LC/MS/MS analysis; format: ADME, organism-based; conditions: in vivo; outline: as §1
# [14] = Oral bioavailability in cynomolgus monkey at 10 mg/kg by LC/MS/MS analysis; format: ADME, organism-based, Macaca fascicularis; conditions: in vivo; outline: as §2
# Mus musculus [15] = assay: Toxicity in mouse up to 2000 mg/kg/day after 28 days by clinical pathology test; format: organism-based; conditions: in vivo, 672 h
# Mus musculus [16] = assay: Toxicity in mouse up to 2000 mg/kg/day after 28 days by histopathology test; format: organism-based; conditions: in vivo, 672 h
# Mus musculus [17] = assay: Toxicity in mouse assessed as effect on food consumption up to 2000 mg/kg/day after 28 days; format: organism-based; conditions: in vivo, 672 h
# Canis familiaris [18] = assay: Toxicity in dog up to 500 mg/kg/day after 28 days by clinical pathology test; format: organism-based, Canis lupus familiaris; conditions: in vivo, 672 h
# Canis familiaris [19] = assay: Toxicity in dog up to 500 mg/kg/day after 28 days by histopathology test; format: organism-based, Canis lupus familiaris; conditions: in vivo, 672 h
# Canis familiaris [20] = assay: Toxicity in dog assessed as effect on food consumption up to 500 mg/kg/day after 28 days; format: organism-based, Canis lupus familiaris; conditions: in vivo, 672 h
# Voltage-gated inwardly rectifying potassium channel KCNH2, sequence (Q12809 whole entry): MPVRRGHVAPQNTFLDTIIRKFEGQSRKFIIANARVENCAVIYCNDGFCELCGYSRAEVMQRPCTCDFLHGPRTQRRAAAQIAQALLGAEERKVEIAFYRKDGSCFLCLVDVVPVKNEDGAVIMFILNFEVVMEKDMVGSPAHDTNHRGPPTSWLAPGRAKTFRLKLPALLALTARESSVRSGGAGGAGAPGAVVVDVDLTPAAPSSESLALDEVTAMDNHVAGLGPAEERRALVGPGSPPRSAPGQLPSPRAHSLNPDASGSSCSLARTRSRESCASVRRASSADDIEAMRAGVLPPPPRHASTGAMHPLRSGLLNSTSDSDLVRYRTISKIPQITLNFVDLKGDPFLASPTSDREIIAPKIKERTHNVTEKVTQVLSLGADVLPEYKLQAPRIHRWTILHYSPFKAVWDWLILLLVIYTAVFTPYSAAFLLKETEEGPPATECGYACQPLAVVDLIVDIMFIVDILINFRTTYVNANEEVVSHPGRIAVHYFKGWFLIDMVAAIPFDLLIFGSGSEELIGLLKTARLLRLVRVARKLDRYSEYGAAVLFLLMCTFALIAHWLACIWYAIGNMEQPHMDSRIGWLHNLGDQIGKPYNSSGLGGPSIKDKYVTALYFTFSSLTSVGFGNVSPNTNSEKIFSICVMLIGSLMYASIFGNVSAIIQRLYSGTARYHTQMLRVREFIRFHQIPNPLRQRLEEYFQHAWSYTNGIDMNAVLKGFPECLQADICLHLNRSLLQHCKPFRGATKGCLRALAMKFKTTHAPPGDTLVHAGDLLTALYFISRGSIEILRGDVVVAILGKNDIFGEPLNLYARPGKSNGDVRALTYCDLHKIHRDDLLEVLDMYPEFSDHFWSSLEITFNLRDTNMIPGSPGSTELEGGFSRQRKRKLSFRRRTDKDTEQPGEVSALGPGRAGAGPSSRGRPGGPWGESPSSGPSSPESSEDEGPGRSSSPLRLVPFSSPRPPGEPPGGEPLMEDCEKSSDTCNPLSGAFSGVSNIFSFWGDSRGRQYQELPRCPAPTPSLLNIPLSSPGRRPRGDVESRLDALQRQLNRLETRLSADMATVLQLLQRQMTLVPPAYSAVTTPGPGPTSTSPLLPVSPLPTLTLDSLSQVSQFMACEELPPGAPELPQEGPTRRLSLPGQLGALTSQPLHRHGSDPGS
structure (smiles),measurement,setting,value
NS(=O)(=O)NCCNc1nonc1C(=NO)Nc1ccc(F)c(Br)c1 [EPACADOSTAT],inhibition (INH),[1],Not Active
same,inhibition (INH),Cytochrome P450 2C9,Not Active
same,CLH,Liver [2],6.7 mL/min/kg
same,CLH,Liver [3],12 mL/min/kg
same,AUC,Rattus norvegicus,1.3 µM·h
same,AUC,Cynomolgus monkey,9.3 µM·h
same,half-life,[4],2.2 h
same,half-life,[5],2.7 h
same,AUC,[6],15 µM·h
same,inhibition (INH),Cytochrome P450 3A4,Not Active
same,inhibition (INH),Cytochrome P450 2C8,Not Active
same,clearance,[7],18.3 mL/min/kg
same,clearance,[8],8.33 mL/min/kg
same,clearance,[9],13.3 mL/min/kg
same,Vd,[10],0.7 L/kg
same,Vd,[11],1.8 L/kg
same,half-life,[12],3.3 h
same,bioavailability,[13],11%
same,bioavailability,[14],33%
same,Activity,Mus musculus [15],Non-Toxic
same,Activity,Mus musculus [16],Non-Toxic
same,Activity,Mus musculus [17],Non-Toxic
same,Activity,Canis familiaris [18],Non-Toxic
same,Activity,Canis familiaris [19],Non-Toxic
same,Activity,Canis familiaris [20],Non-Toxic
